According to ChEMBL document CHEMBL1123011, “Isoxazoles with antipicornavirus activity” (1985):
≈ marks a conversion by molar mass, not a printed value. Calls of active or inactive are those of the source. No cut-off for these calls is given here.

Tests used:
[1] = test system: Poliovirus 2; experiment: In vitro anti-picornavirus activity against Poliovirus type-2.; assay type: functional; conditions: Enterovirus C
[2] = Maximum testable level of compound was evaluated; assay type: functional
How it was run: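 In the HeLa (Ohio) plaque-overlay system, Me2SO-solubilized compound was twofold serially diluted into the agarose overlay. Uninfected cell controls were run alongside and cells were stained with crystal violet after 3 days. The maximum testable level was taken as the concentration below which no cytotoxic effects were seen.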

[3] = test system: rhinovirus A2; experiment: (§1) In vitro anti-picornavirus activity against Rhinovirus type-2.; assay type: functional; conditions: Rhinovirus A
How it was run: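 HeLa (Ohio) monolayers (day-old, 90%) were infected at about 80 pfu/well and adsorbed at least 1 h at 33 °C in 2% CO2. After 3 days at 33 °C they were fixed with formaldehyde and stained with crystal violet.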

[4] = test system: Poliovirus 2; experiment: In vitro for anti-picornavirus activity against Poliovirus type-2; Not Active.; assay type: functional, organism-based
How it was run: (§2)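 Plaque-reduction assay on day-old HeLa (Ohio) monolayers at 90% confluence, infected with polio-2 at ca. 80 pfu/well. Adsorption was at least 1 h at 37 °C in 2% CO2. Cells were then overlaid in duplicate with drug in M-199/calf serum/agarose (Me2SO stock at 10 mg/mL, twofold dilutions) and held 3 days. Plaques were fixed with formaldehyde, stained with crystal violet and counted. MIC is the concentration giving 50% plaque reduction.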

[5] = test system: Poliovirus 2; experiment: Compound tested in vitro for anti-picornavirus activity against Poliovirus type-2; NA=Not Active; assay type: functional, organism-based; how it was run: as §2
[6] = test system: rhinovirus A2; experiment: as §1; assay type: functional; conditions: Rhinovirus A; remark: listed apart in the source
How it was run: (§3)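 HeLa (Ohio) monolayers (day-old, 90%) were infected at about 80 pfu/well and adsorbed at least 1 h at 33 °C in 2% CO2. After 3 days at 33 °C they were fixed with formaldehyde and stained with crystal violet. MIC was the concentration giving 50% fewer plaques.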

[7] = test system: Poliovirus 2; experiment: Compound tested in vitro for anti-picornavirus activity against Poliovirus type-2; assay type: functional; conditions: Enterovirus C; how it was run: as §2
[8] = test system: rhinovirus A2; experiment: In vitro anti-picornavirus activity against Rhinovirus type-2; Not Active.; assay type: functional, organism-based; how it was run: as §3
[9] = test system: Poliovirus 2; experiment: Compound tested in vitro for anti-picornavirus activity against Poliovirus type-2; NA=Not Active.; assay type: functional, organism-based; how it was run: as §2

| SMILES | MIC [1] [µg/mL] | MTL [2] [µg/mL] | MIC [3] [µg/mL] | MIC [6] [µg/mL] | further results |
| --- | --- | --- | --- | --- | --- |
| Cc1cc(CCCCCCCOc2ccc(C(=O)OC(C)C)cc2)on1 | 0.9 (≈ 2.5 µM) | 12.5 | 0.2 (≈ 0.556 µM) |  |  |
| CCCOC(=O)c1ccc(OCCCCCCCc2cc(C)no2)cc1 |  | 25 | 0.07 (≈ 0.195 µM) |  | MIC [4]: inactive |
| CCc1noc(CC)c1CCCCCCOc1ccc(F)cc1Cl |  | 12.5 |  | 3.1 (≈ 8.76 µM) | MIC [5]: inactive |
| CCc1noc(CC)c1CCCCCCOc1ccc(C(=O)OC)cc1Br |  | 12.5 |  | 0.4 (≈ 0.912 µM) | MIC [7]: 2.2 µg/mL (≈ 5.02 µM) |
| CCC(=O)c1ccc(OCCCCCCCc2cc(C)no2)cc1 | 0.4 (≈ 1.21 µM) | 6.2 | 1.7 (≈ 5.16 µM) |  |  |
| CCc1noc(CC)c1CCCCCCOc1ccc(O)cc1 |  | 25 |  |  | MIC [5]: inactive; MIC [8]: inactive |
| CCOC(=O)c1ccc(OCCCCCCCc2cc(C)no2)cc1 | 0.8 (≈ 2.32 µM) | 2.5 | 0.025 (≈ 0.0724 µM) |  |  |
| COC(=O)c1ccc(OCCCCCCCc2cc(C)no2)cc1 | 0.4 (≈ 1.21 µM) | 6.2 | 3 (≈ 9.05 µM) |  |  |
| CCc1noc(CC)c1CCCCCCOc1ccc(OC)cc1Cl |  | 12 |  | 0.8 (≈ 2.19 µM) | MIC [9]: inactive |
| CCc1noc(CC)c1CCCCCCOc1c(OC)cccc1OC |  | 6.2 |  | 3.1 (≈ 8.58 µM) | MIC [5]: inactive |
| Cc1cc(CCCCCCCOc2ccc(C(N)=O)cc2)on1 |  | 12.5 |  |  | MIC [4]: inactive; MIC [8]: inactive |
| CCOC(=O)c1ccc(OCCCCCCc2cc(C)no2)cc1 |  | 12.5 |  | 0.01 (≈ 0.0302 µM) | MIC [7]: 0.8 µg/mL (≈ 2.41 µM) |
| COc1ccc(OCCCCCCc2cc(C)no2)c(Cl)c1 |  | 12.5 |  | 0.8 (≈ 2.47 µM) | MIC [7]: 0.3 µg/mL (≈ 0.926 µM) |
| Cc1cc(CCCCCCCOc2ccc(C(=O)NN)cc2)on1 |  | 12.5 | 0.64 (≈ 1.93 µM) |  | MIC [4]: inactive |
| CCOC(=O)c1ccc(OCCCCCCCc2c(CC)noc2CC)cc1 | 0.4 (≈ 1.03 µM) | 12 | 0.05 (≈ 0.129 µM) |  |  |
| CCc1noc(CC)c1CCCCCCOc1ccc(Br)cc1 |  | 6 |  |  | MIC [5]: inactive; MIC [8]: inactive |
| CC(=O)c1ccc(OCCCCCCCc2cc(C)no2)cc1 | 0.01 (≈ 0.0317 µM) | 12.5 | 1.6 (≈ 5.07 µM) |  |  |
| CCc1noc(CC)c1CCCCCCOc1ccccc1C(F)(F)F |  | 6.2 |  | 3.1 (≈ 8.39 µM) | MIC [5]: inactive |
| CCOC(=O)c1ccc(OCCCCc2cc(C)no2)cc1 |  | 6.2 |  | 3.1 (≈ 10.2 µM) | MIC [5]: inactive |
| CCc1noc(CC)c1CCCCCCOc1ccc(SC)cc1 |  | 12.5 |  |  | MIC [7]: 0.6 µg/mL (≈ 1.73 µM); MIC [8]: inactive |
| COc1ccc(OCCCCCCCc2cc(C)no2)c([N+](=O)[O-])c1 | 0.2 (≈ 0.574 µM) | 3.1 | 0.3 (≈ 0.861 µM) |  |  |
| CCOC(=O)c1cccc(OCCCCCCCc2cc(C)no2)c1 |  | 12.5 | 1.6 (≈ 4.63 µM) |  | MIC [4]: inactive |
| CCc1noc(CC)c1CCCCCCOc1ccc(C(=O)O)cc1 |  | 3.1 |  |  | MIC [5]: inactive; MIC [8]: inactive |
| CCOC(=O)c1ccc(OCCCCCCCCc2c(CC)noc2CC)cc1 |  | 12.5 | 0.4 (≈ 0.996 µM) |  | MIC [4]: inactive |

| SMILES | MIC [1] [µg/mL] | MTL [2] [µg/mL] | MIC [3] [µg/mL] | MIC [6] [µg/mL] | further results |
| --- | --- | --- | --- | --- | --- |
| Cc1cc(CCCCCCCOc2ccc(Cl)cc2)on1 | 0.3 (≈ 0.975 µM) | 3.1 | 1.5 (≈ 4.87 µM) |  |  |
| CCOC(=O)c1ccc(OCCCCCCc2c(CC)noc2CC)cc1 |  | 6.2 |  | 0.1 (≈ 0.268 µM) | MIC [7]: 0.5 µg/mL (≈ 1.34 µM) |
| Cc1ccc(OCCCCCCCc2cc(C)no2)c(Cl)c1 | 0.8 (≈ 2.49 µM) | 6.2 | 1.2 (≈ 3.73 µM) |  |  |
| Cc1cc(CCCCCCCOc2ccc(C(C)C)cc2)on1 | 0.04 (≈ 0.127 µM) | 12.5 | 1 (≈ 3.17 µM) |  |  |
| CCc1noc(CC)c1CCCCCCOc1c(Cl)cccc1Cl |  | 12 |  | 1.6 (≈ 4.32 µM) | MIC [7]: 5.9 µg/mL (≈ 15.9 µM) |
| CCc1noc(CC)c1CCCCCCOc1ccc(OC)cc1[N+](=O)[O-] | 1.5 (≈ 3.98 µM) | 6 | 0.3 (≈ 0.797 µM) |  |  |
| CCc1noc(CC)c1CCCCCCOc1ccc(OC)cc1Br |  | 6 |  | 0.4 (≈ 0.975 µM) | MIC [5]: inactive |
| CCOC(=O)c1ccc(OCCCCCc2cc(C)no2)cc1 |  | 12.5 |  | 0.015 (≈ 0.0473 µM) | MIC [7]: 0.6 µg/mL (≈ 1.89 µM) |
| COc1ccc(OCCCCCc2cc(C)no2)c(Cl)c1 |  | 12.5 |  | 0.4 (≈ 1.29 µM) | MIC [7]: 0.2 µg/mL (≈ 0.646 µM) |
| Cc1cc(CCCCCCCOc2ccccc2)on1 | 1.7 (≈ 6.22 µM) | 6.2 | 1.2 (≈ 4.39 µM) |  |  |
| COc1ccc(OCCCCCCCCc2cc(C)no2)c(Cl)c1 | 0.65 (≈ 1.85 µM) | 12.5 | 0.16 (≈ 0.455 µM) |  |  |
| CCc1noc(CC)c1CCCCCCOc1ccccc1F |  | 6.2 |  | 3.1 (≈ 9.71 µM) | MIC [5]: inactive |
| Cc1cc(CCCCCCCOc2ccc(C(=O)N(C)C)cc2)on1 | 2.5 (≈ 7.26 µM) | 3.1 |  |  | MIC [8]: inactive |
| CCc1noc(CC)c1CCCCCCOc1ccc2c(c1)OCO2 |  | 6.2 |  |  | MIC [5]: inactive; MIC [8]: inactive |
| CCc1noc(CC)c1CCCCCCOc1ccc(OC)cc1 |  | 6.2 |  | 3.1 (≈ 9.35 µM) | MIC [5]: inactive |
| CCc1noc(CC)c1CCCCCCOc1cccc(I)c1 |  | 12.5 |  | 6.3 (≈ 14.7 µM) | MIC [5]: inactive |
| CCc1noc(CC)c1CCCCCCOc1ccc(C(=O)OC)cc1Cl |  | 1.6 |  | 0.4 (≈ 1.02 µM) | MIC [7]: 0.61 µg/mL (≈ 1.55 µM) |
| CCc1noc(CC)c1CCCCCCOc1ccc(OC)cc1C(=O)O |  | 12.5 |  |  | MIC [5]: inactive; MIC [8]: inactive |
| Cc1cc(CCCCCCCOc2ccc([N+](=O)[O-])cc2)on1 | 1.5 (≈ 4.71 µM) | 1.6 |  |  | MIC [8]: inactive |
| Cc1cc(CCCCCCCOc2ccc(C(=O)OC(C)(C)C)cc2)on1 | 1.2 (≈ 3.21 µM) | 2.5 | 6.2 (≈ 16.6 µM) |  |  |
| Cc1cc(CCCCCCCOc2ccc(OCc3ccccc3)cc2)on1 |  | 12.5 |  |  | MIC [8]: inactive |
| Cc1cc(CCCCCCCOc2ccc(OC(C)C)cc2)on1 | 0.1 (≈ 0.302 µM) | 12.5 | 0.7 (≈ 2.11 µM) |  |  |
| CCc1noc(CC)c1CCCCCCOc1ccc(OC)cc1C(=O)OC |  | 12 |  |  | MIC [7]: 2.9 µg/mL (≈ 7.45 µM); MIC [8]: inactive |
| CCOC(=O)c1ccc(OCCCCCCCCc2cc(C)no2)cc1 |  | 12.5 | 0.05 (≈ 0.139 µM) |  | MIC [4]: inactive |
